Laboratory results as given in ChEMBL document CHEMBL4359913, “Identification and characterization of benzo[d]oxazol-2(3H)-one derivatives as the first potent and selective small-molecule inhibitors of chromodomain protein CDYL” (Eur J Med Chem, 2019).
The source made the active and inactive calls. No cut-off for these calls is given here.

Legend:
[1] = biological target: T1, Chromodomain Y-like protein (Homo sapiens, UniProt Q9Y232); assay: Binding affinity to recombinant human N-terminal GST-tagged CDYL (1 to 60 residues) expressed in Escherichia coli […] by SPR analysis
T1 sequence (Q9Y232 whole entry): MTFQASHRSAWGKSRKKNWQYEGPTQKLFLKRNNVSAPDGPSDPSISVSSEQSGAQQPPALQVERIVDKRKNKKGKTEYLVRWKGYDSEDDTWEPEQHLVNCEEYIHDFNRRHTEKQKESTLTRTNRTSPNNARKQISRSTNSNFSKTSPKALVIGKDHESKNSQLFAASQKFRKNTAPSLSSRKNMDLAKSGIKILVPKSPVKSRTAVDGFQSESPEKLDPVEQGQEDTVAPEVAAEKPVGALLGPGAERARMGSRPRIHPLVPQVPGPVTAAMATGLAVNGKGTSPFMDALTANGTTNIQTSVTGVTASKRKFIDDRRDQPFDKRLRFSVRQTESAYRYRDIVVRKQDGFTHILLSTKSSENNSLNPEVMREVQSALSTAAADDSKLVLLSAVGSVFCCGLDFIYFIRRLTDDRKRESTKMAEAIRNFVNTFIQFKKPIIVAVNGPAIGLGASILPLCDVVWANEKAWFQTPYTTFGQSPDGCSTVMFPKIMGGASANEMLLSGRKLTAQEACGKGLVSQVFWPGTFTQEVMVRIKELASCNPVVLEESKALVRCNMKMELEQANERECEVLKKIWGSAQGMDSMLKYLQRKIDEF
Summary of the method: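 GST-tagged chromodomain expressed in E. coli BL21 with 0.2 mM IPTG at 28 °C for 6 h. Purified on GSTrap, tag removed with PreScission protease. Amine-coupled to CM5 chip at pH 4.0–4.5 (5000–10000 RU). Compound run as a 1.5- or 2-fold series from 100 µM in PBSP with 5% DMSO, 25 °C, 30 µL/min, 60 s association and 60 s dissociation.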

SH-SY5Y = assay: Effect on CDYL recruitment onto HOXA3 promoter site in human SH-SY5Y cells at 150 uM incubated for 24 hrs by ChIP-qPCR analysis; assay type: functional, cell-based
Summary of the method: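 About 1×10^7 SH-SY5Y cells given 150 µM compound or DMSO for 24 h, fixed in 1% formaldehyde for 10 min. Chromatin immunoprecipitated overnight-style (12 h, 4 °C) with CDYL or H3K27me3 antibody, captured on Protein A/G beads, washed, decrosslinked at 65 °C. Promoter DNA quantified by qPCR, mean ± S.E.M. of triplicate experiments, Student's t-test.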

[2] = biological target: T2, Chromodomain Y-like protein (Homo sapiens) (UniProt Q9Y232); assay: Inhibition of CDYL in human SH-SY5Y cells assessed as increase in VGF mRNA expression incubated for 24 hrs by RT-qPCR analysis; assay type: cell-based
T2 sequence (whole entry): T1 sequence (Q9Y232 whole entry)
Summary of the method: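 SH-SY5Y or HEK-293T cells grown in DMEM with 10% FBS and treated with compound for 24 h. mRNA quantified by SYBR green RT-qPCR after DNase treatment, 2^-ΔΔCt method with GAPDH as reference, relative to DMSO. Mean ± S.E.M. of triplicate experiments, Student's t-test.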

[3] = biological target: T3, Chromodomain Y-like protein (Mus musculus) (UniProt Q9WTK2); assay: Inhibition of CDYL in C57BL/6 mouse cortical neurons assessed as induction of dendritic branching at 150 uM incubated for 24 hrs by DAPI staining confocal microscopic method
T3 sequence (whole entry): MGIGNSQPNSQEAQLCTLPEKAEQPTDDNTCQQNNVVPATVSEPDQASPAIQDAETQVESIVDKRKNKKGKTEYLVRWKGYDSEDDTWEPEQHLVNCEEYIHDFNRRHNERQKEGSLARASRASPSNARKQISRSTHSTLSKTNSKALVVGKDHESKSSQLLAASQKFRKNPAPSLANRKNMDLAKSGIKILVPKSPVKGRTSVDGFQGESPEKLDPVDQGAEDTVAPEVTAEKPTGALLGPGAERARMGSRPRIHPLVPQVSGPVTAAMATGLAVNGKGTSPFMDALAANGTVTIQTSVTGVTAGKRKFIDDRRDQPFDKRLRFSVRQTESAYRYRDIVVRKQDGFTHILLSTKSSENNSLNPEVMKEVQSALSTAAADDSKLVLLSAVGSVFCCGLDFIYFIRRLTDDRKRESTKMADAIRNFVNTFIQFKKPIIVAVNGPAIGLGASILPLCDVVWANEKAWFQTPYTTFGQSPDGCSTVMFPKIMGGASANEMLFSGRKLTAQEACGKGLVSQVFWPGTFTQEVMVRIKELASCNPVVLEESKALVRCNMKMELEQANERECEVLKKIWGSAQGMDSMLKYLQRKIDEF
Summary of the method: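 Mouse hippocampal or cortical neurons on poly-D-lysine given 150 µM compound or DMSO at DIV 5 for 24 h, then fixed in 4% PFA. Stained for MAP2 with DAPI nuclei and imaged by confocal microscopy. Dendrite crossings counted by Sholl analysis at 10 µm intervals. Mean ± S.E.M. of triplicates, Student's t-test.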

Question: What does the source list for `O=C(Cn1c(=O)oc2ccccc21)N1CCC(N2CCCC2)CC1`?
Answer: Kd [1]: 500 nM; Activity (SH-SY5Y): inactive; Activity [2]: Dose-dependent effect; Activity [3]: Active
